Experimental findings from ChEMBL document CHEMBL1128514, “9-substituted acridine derivatives with long half-life and potent antitumor activity: synthesis and structure-activity relationships” (J Med Chem, 1995) are described below.

One test has as its target DNA topoisomerase II (Homo sapiens, UniProt P11388+Q02880). Description: In vitro 50% inhibition of topoisomerase II mediated k-DNA decatenation. It counts as protein assay.
The next test relates to HL-60. The test can be described thus: In vitro cytotoxicity against human leukemic HL-60 cell line. It counts as functional, cell-based. The essentials:
(§1)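 Growth inhibition over 72 h by XTT tetrazolium microculture assay with phenazine methosulfate-XTT for 6 h at 37 °C. Absorbance read at 450 and 630 nm. Six to seven concentrations per compound; IC50 from median-effect plot.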

Test [1] has as its system Mus musculus. Description: The compound (7.5 mg/kg, ip) was tested for change in average weight of BDF2 mice bearing Lewis lung carcinoma. It is filed as functional. The essentials: (§2)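 BD2F1 female mice, 19-21 g, carrying subcutaneous tumor brei (0.2 mL); compounds in DMSO given ip once daily × 5 starting day 3. Average body weight change (g) taken on day 14. Five mice per dose; untreated and DMSO-vehicle controls.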

For test [2], the system named is Mus musculus. Description: The compound ( ip) was tested for change in average weight of BDF2 mice bearing E0771 mammary adenocarcinoma.
For test [3], the species on record is Mus musculus. Description: Average tumor volume of the B-16 melanoma. It counts as functional. The essentials:
(§3)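 BD2F1 female mice, 19-21 g, given subcutaneous 0.2 mL solid tumor brei; dosed ip in DMSO daily for 5 days from day 3 (AHMA 7.5-10 mg/kg, VP-16 10, m-AMSA 5 mg/kg). Tumor volume on day 14 as length × width × width/2 (mm3), expressed as T/C versus untreated. Five mice per dose; DMSO-only group included; two experiments.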

Test [4] deals with Mus musculus. Description: The compound (7.5 mg/kg, ip) was tested for change in average weight of BDF2 mice bearing E0771 mammary adenocarcinoma. It is filed as functional. Summed up: as §2
The test system of test [5] is Mus musculus. Description: The compound (7.5 mg/kg, ip) was tested for change in average weight of BDF2 mice bearing B16 melanoma. It counts as functional. The essentials:
as §2

The subject of test [6] is Mus musculus. The test can be described thus: The compound (10 mg/kg, ip) was tested for change in average weight of BDF2 mice bearing Lewis lung carcinoma.
The species named for test [7] is Mus musculus. The test can be described thus: Average tumor volume of the E0771 mammary adenocarcinoma,. It counts as functional. The essentials:
as §3

The species entered for test [8] is Mus musculus. Description: Average tumor volume of the Lewis lung carcinoma. It counts as functional. Summed up:
as §3

The subject of test [9] is Mus musculus. The test can be described thus: The compound (10 mg/kg, ip) was tested for change in average weight of BDF2 mice bearing B16 melanoma.
Another test relates to L1210. Description: The compound was tested for the cytotoxicity against L1210 cell lines. It counts as functional, cell-based. Conditions: Mus musculus. Summed up: as §1
Another test has as its system CCRF S-180. The test can be described thus: The compound was tested for the cytotoxicity against S180 cell lines. It is filed as functional, cell-based. Conditions: Mus musculus. The essentials:
as §1

Test [10] can be described thus: The compound was tested for the cytotoxicity DC-3F cell lines. It is filed as functional, cell-based. Conditions: Cricetulus griseus, DC3F.
A further test concerns CCRF-CEM. The test can be described thus: The compound was tested for the cytotoxicity against human leukemic CCRF-CEM cell lines. It is filed as functional, cell-based.
For the next test, the system named is CEM-VM1. The test can be described thus: The compound was tested for the cytotoxicity against human leukemic CEM/VM-1 cell lines. It is filed as functional, cell-based.
The subject of the next test is CEM-VLB. Description: The compound was tested for the cytotoxicity against human leukemic CEM/VBL cell lines. It is filed as functional, cell-based.
The next test concerns DC3F/AD-II. Description: The compound was tested for the cytotoxicity against human leukemic DC-3F/ADII cell lines, activity is expressed as IC50 values. It counts as functional, cell-based. Conditions: Cricetulus griseus.

Several values for one entry are separate records, joined by “and”; a condition that tells them apart may be missing. Identical values can stand only once.

As for `CC(C)NC(=O)OCc1ccc(Oc2c3ccccc3nc3ccccc23)cc1`, the results for the IC50 at DNA topoisomerase II and in the test with HL-60 were 20000 nM and 1490 nM, respectively.
Turning to `Cl.Nc1cc(CO)cc(Nc2c3ccccc3nc3ccccc23)c1`, the AWC in the test on Mus musculus [1] is 0.1 g; in the test on Mus musculus [2], 0.6 g; in the test on Mus musculus [4], 0.6 g; in the test with Mus musculus [5], -0.3 g; in the test with Mus musculus [6], -0.4 g; with Mus musculus [9], -1.9 g. Besides, the T/C is 0.23 and 0.18 in the test listed under Mus musculus [3]; 0.13 and 0.14 in the test listed under Mus musculus [7]; 0.55 and 0.23 in the test listed under Mus musculus [8]. The compound also had a concentration for half-maximal inhibition (IC50) in the test on HL-60 of 25 nM.
Consider `COc1ccc2c(Oc3ccc(CO)cc3)c3ccccc3nc2c1`, for which the results for the IC50 against DNA topoisomerase II and with HL-60 were 20000 nM and 1040 nM, respectively.
For `COc1ccc2c(Sc3ccc(CO)cc3)c3ccccc3nc2c1`, the half-maximal inhibitory concentration (IC50) on DNA topoisomerase II worked out at 50000 nM; with HL-60 it was 1830 nM.
The corresponding values for `OCc1ccc(Sc2c3ccccc3nc3ccccc23)cc1` are greater than 100000 nM and 3330 nM.
As to `O=C(O)CCC(=O)Nc1cc(COC(=O)CCC(=O)O)cc(Nc2c3ccccc3nc3ccccc23)c1`, the IC50 is greater than 100000 nM against DNA topoisomerase II, 4300 nM in the test with HL-60, 990 nM in the test on L1210 and 1830 nM with CCRF S-180.
As for `CC(=O)OCc1cc(N)cc(Nc2c3ccccc3nc3ccccc23)c1`, the IC50 in the test on HL-60 was 28 nM; in the test on L1210, 34 nM.
`CC(=O)CCC(=O)Nc1cc(CO)cc(Nc2c3ccccc3nc3ccccc23)c1`: the IC50 against DNA topoisomerase II is less than 1000 nM; with HL-60, 25 nM; with L1210 it was 45 nM; in the test on CCRF S-180, 70 nM.
As to `CC(C)NC(=O)OCc1ccc(Sc2c3ccccc3nc3ccccc23)cc1`, the IC50 worked out at 50000 nM against DNA topoisomerase II and 2830 nM with HL-60.
For the compound `CNC(=O)OCc1ccc(Sc2c3ccccc3nc3cc(OC)ccc23)cc1`, the IC50 against DNA topoisomerase II is greater than 100000 nM; with HL-60 it was 2710 nM.
For the compound `CNC(=O)OCc1ccc(Sc2c3ccccc3nc3ccccc23)cc1`, the IC50 came to 20000 nM at DNA topoisomerase II and 1960 nM in the test with HL-60.
The corresponding values for `CNC(=O)OCc1ccc(Oc2c3ccccc3nc3cc(OC)ccc23)cc1` are 50000 nM and 950 nM.
`COc1ccc2c(Oc3ccc(COC(=O)NC(C)C)cc3)c3ccccc3nc2c1`: the IC50 against DNA topoisomerase II was greater than 100000 nM; with HL-60 it was 420 nM.
Regarding `CC(=O)Nc1cc(CO)cc(Nc2c3ccccc3nc3ccccc23)c1`, the values for the IC50 with HL-60 and in the test with L1210 were 18 nM and 28 nM, respectively.
As to `CNC(=O)OCc1ccc(Oc2c3ccccc3nc3ccccc23)cc1`, the IC50 on DNA topoisomerase II worked out at 20000 nM; with HL-60 it was 680 nM.
For the compound `Nc1cc(CO)cc(Nc2c3ccccc3nc3ccccc23)c1`, the IC50 was found to be 5 nM in [10]; 1000 nM against DNA topoisomerase II; 263 nM with CCRF-CEM; 1600 nM with CEM-VM1; 3790 nM in the test with CEM-VLB; 16 nM in the test on L1210. Also, the IC50 amounted to 30 nM in the test with CCRF S-180 and 54 nM with DC3F/AD-II.
Take `COc1ccc2c(Sc3ccc(COC(=O)NC(C)C)cc3)c3ccccc3nc2c1`: the IC50 on DNA topoisomerase II is greater than 100000 nM; in the test on HL-60, 1550 nM.
As to `OCc1ccc(Oc2c3ccccc3nc3ccccc23)cc1`, the figures for the IC50 on DNA topoisomerase II and in the test on HL-60 were greater than 100000 nM and 12800 nM, respectively.
Regarding `O=C(O)CCC(=O)Nc1cc(CO)cc(Nc2c3ccccc3nc3ccccc23)c1`, the IC50 at DNA topoisomerase II worked out at 20000 nM; in the test on HL-60, 5000 nM; in the test on L1210, 330 nM; in the test on CCRF S-180, 1070 nM.
As for `CC(=O)CCC(=O)Nc1cc(COC(=O)CCC(C)=O)cc(Nc2c3ccccc3nc3ccccc23)c1`, the IC50 on DNA topoisomerase II was less than 1000 nM; in the test with HL-60, 15 nM; in the test with L1210, 98 nM; with CCRF S-180, 97 nM.

One may read the IC50 as the concentration at which inhibition is half-maximal. A high value points to a need for much substance.
